ChEMBL document CHEMBL2169857, “Synthesis of a potent photoreactive acidic γ-secretase modulator for target identification in cells” (Bioorg Med Chem, 2012)
Calls of active or inactive are those of the source. The rule behind the calls is not given here.

Biological target: Presenilin-1 (Homo sapiens) (UniProt P49768)
Experiment: Binding affinity to gamma-secretase catalytic subunit of PS1 expressed in N2a-APP cells at 0.2 uM followed by irradiated with UV light by Western blot analysis
Assay type: cell-based
In short: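 N2a-ANPP cells stably overexpressing APP and all four γ-secretase subunits treated live with 0.2 μM biotinylated photoprobe or DMSO vehicle, irradiated with 350 nm UV; membranes prepared, labeled proteins affinity-purified on streptavidin beads, resolved by SDS gel and Western blotted with antibodies to the four γ-secretase subunits or APP.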
In the case of `COC(=O)CC1CCN(C(C#CCCCCNC(=O)CCCC[C@@H]2SC[C@@H]3NC(=O)N[C@@H]32)c2ccc(C3(C(F)(F)F)N=N3)cc2)C(c2ccc(C(F)(F)F)cc2)C1` (mixture of isomers), the Activity is reported as “Active”. In the case of `O=C(O)CC1CCN(C(C#CCCCCOC(=O)CCCC[C@@H]2SC[C@@H]3NC(=O)N[C@@H]32)c2ccc(C3(C(F)(F)F)N=N3)cc2)C(c2ccc(C(F)(F)F)cc2)C1` (mixture of isomers), the Activity is reported as “Active”.

Tested on: CHO
Experiment: Modulation of gamma-secretase expressed in CHO cells co-expressing wild type APP and PS1 assessed as increase of amyloid beta-38 production sandwich ELISA
Assay type: cell-based
In short: (§1)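 CHO cells stably overexpressing wild-type APP and PS1 incubated with compounds; Aβ42, Aβ40 and, for selected compounds, Aβ38 in cell-culture supernatants quantified by sandwich ELISA; IC50 derived for Aβ42.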
With `CC(C)C#C[C@H](c1ccc(Cl)cc1)N1CC[C@@H](CC(=O)O)C[C@H]1c1ccc(C(F)(F)F)cc1` the Activity was “Active”.

Tested on: not listed separately
Experiment: Modulation of gamma-secretase expressed in CHO cells co-expressing wild type APP and PS1 assessed as inhibition of amyloid beta-42 production sandwich ELISA
Assay type: cell-based
In short: as §1
`CC(C)C#C[C@@H](c1ccc(C(F)(F)F)cc1)N1CC[C@H](CC(=O)O)C[C@@H]1c1ccc(C(F)(F)F)cc1` showed an IC50 of 350 nM. `CC(C)C#C[C@H](c1ccc(C(F)(F)F)cc1)N1CC[C@@H](CC(=O)O)C[C@H]1c1ccc(C(F)(F)F)cc1` gave an IC50 of 50 nM. `CC(C)C#CC(c1ccc(C2(C(F)(F)F)N=N2)cc1)N1CCC(CC(=O)O)CC1c1ccc(C(F)(F)F)cc1` (racemic) showed an IC50 of 190 nM. `CC(C)C#C[C@H](c1ccc(Cl)cc1)N1CC[C@@H](CC(=O)O)C[C@H]1c1ccc(C(F)(F)F)cc1` gave an IC50 of 87 nM. With `O=C(O)CC1CCN(C(C#CCCCCOC(=O)CCCC[C@@H]2SC[C@@H]3NC(=O)N[C@@H]32)c2ccc(C(F)(F)F)cc2)C(c2ccc(C(F)(F)F)cc2)C1` (mixture of isomers) the IC50 was 1000 nM. For `O=C(O)CC1CCN(C(C#CCCCCNC(=O)CCCC[C@@H]2SC[C@@H]3NC(=O)N[C@@H]32)c2ccc(C3(C(F)(F)F)N=N3)cc2)C(c2ccc(C(F)(F)F)cc2)C1` (mixture of isomers), the IC50 was 2200 nM. In the case of `CC(C)C#C[C@@H](c1ccc(Cl)cc1)N1CC[C@H](CC(=O)O)C[C@@H]1c1ccc(C(F)(F)F)cc1`, the IC50 is reported as 300 nM. With `O=C(O)CC1CCN(C(C#CCCCCO)c2ccc(C3(C(F)(F)F)N=N3)cc2)C(c2ccc(C(F)(F)F)cc2)C1` (racemic) the IC50 was 2000 nM. With `CC(C)/C=C\[C@H](c1ccc(Cl)cc1)N1CC[C@@H](CC(=O)O)C[C@H]1c1ccc(C(F)(F)F)cc1` the IC50 was 30 nM. In the case of `CC(C)/C=C\[C@@H](c1ccc(Cl)cc1)N1CC[C@H](CC(=O)O)C[C@@H]1c1ccc(C(F)(F)F)cc1`, the IC50 is reported as 616 nM. `CC(C)CC[C@H](c1ccc(Cl)cc1)N1CC[C@@H](CC(=O)O)C[C@H]1c1ccc(C(F)(F)F)cc1` showed an IC50 of 68 nM. Compound `O=C(O)CC1CCN(C(C#CCCCCOC(=O)CCCC[C@@H]2SC[C@@H]3NC(=O)N[C@@H]32)c2ccc(C3(C(F)(F)F)N=N3)cc2)C(c2ccc(C(F)(F)F)cc2)C1` (mixture of isomers) has an IC50 of 500 nM. With `COc1cc(C(C#CC(C)C)N2CCC(CC(=O)O)CC2c2ccc(C(F)(F)F)cc2)ccc1-n1cnc(C)c1` (racemic) the IC50 was 1000 nM.
